Measured values from ChEMBL document CHEMBL5223168, “Using Imidazo[2,1-b][1,3,4]thiadiazol Skeleton to Design and Synthesize Novel MNK Inhibitors” (ACS Med Chem Lett, 2023).
Active and inactive are the calls of the source. The calls are words filed in the database; no cut-off is given here.

What was measured:
[1] = system: MDA-MB-231; assay: Inhibition of colony formation in human MDA-MB-231 cells at 1 to 5 uM measured after 10 days by crystal violet staining based clonogenic assay; type: functional, cell-based; settings: dose 1-5 µM, time 10.0 day
Method in brief: (§1)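 Clonogenic assay over 10 days; cells treated with DMSO vehicle or compound at indicated concentrations, plates scanned and colonies quantified from three independent experiments.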

[2] = target: T1, MAP kinase-interacting serine/threonine-protein kinase 1 (Homo sapiens, UniProt Q9BUB5); assay: Inhibition of MNK1 (unknown origin) incubated for 60 mins using CREB as substrate in presence of ATP by LANCE Ultra kinase assay
Target sequence in this assay (Q9BUB5 whole entry): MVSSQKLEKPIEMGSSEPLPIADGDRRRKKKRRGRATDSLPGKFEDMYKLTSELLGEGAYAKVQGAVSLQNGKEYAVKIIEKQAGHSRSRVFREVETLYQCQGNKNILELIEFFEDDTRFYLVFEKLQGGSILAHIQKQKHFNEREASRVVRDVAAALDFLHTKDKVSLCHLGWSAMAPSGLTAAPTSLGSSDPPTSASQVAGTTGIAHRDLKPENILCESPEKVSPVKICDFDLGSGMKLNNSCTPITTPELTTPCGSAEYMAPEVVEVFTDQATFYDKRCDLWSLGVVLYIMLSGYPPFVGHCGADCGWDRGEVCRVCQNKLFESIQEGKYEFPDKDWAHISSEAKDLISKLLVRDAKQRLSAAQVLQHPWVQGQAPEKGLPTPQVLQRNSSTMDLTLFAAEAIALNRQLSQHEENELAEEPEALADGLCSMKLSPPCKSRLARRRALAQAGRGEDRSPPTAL

[3] = target: mTORC1 (Homo sapiens) (UniProt P42345+Q8N122+Q9BVC4); assay: Inhibition of mTORC1 in human LNCaP C4-2B cells assessed as inhibition of phosphorylation of S6K at Thr389 at 5 uM incubated for 2 hrs by Western blot analysis; type: cell-based
Method in brief: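 C4-2B prostate cancer cells treated with inhibitor; lysates probed by Western blot for p-eIF4E, p-S6K (Thr389), p-rpS6 (Ser240/244) and p-AKT (Ser473).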

[4] = system: MEF; assay: Inhibition of MNK in MNK2 knockout mouse MEF cells assessed as inhibition of eIF4E phosphorylation at 3 uM incubated for 2 hrs by Western blot analysis; type: cell-based
Method in brief: (§2)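 MEFs lacking MNK1 or MNK2 (wild-type for comparison) treated 2 h at indicated concentrations; lysates immunoblotted for p-eIF4E, which reflects the remaining MNK isoform; quantified from three independent experiments, SEM.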

[5] = system: MEF; assay: Inhibition of MNK in MNK1 knockout mouse MEF cells assessed as inhibition of eIF4E phosphorylation at 1 uM incubated for 2 hrs by Western blot analysis; type: cell-based; method in brief: as §2
[6] = target: T1, MAP kinase-interacting serine/threonine-protein kinase 1; assay: Inhibition of MNK1 (unknown origin) at 3 uM in presence of ATP by kinase assay
Method in brief: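 Single-point kinase profiling: inhibitor tested at 3 μM against a panel of 60 kinases from different families, activity presented as heatmap.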
Target sequence in this assay (Q9BUB5 whole entry, looked up): as the sequence (Q9BUB5 whole entry) above

[7] = system: MDA-MB-231; assay: Antiproliferative activity against human MDA-MB-231 cells assessed as reduction in cell viability at 5 uM incubated upto 6 days by trypan blue assay; type: functional, cell-based; settings: time <= 6.0 day
Method in brief: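 A549 or MDA-MB-231 cells cultured with 5 μM compound for up to 6 days; cell number counted over time; p-eIF4E followed by immunoblot up to 96 h.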

[8] = target: Eukaryotic translation initiation factor 4E (Homo sapiens) (UniProt P06730); assay: Inhibition of eIF4E phosphorylation in human A549 cells at 5 uM and measured upto 96 hrs by Western blot analysis; type: cell-based
Method in brief: (§3)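 Cells maintained with compound at 5 μM for up to 6 days for cell counts; eIF4E phosphorylation followed by immunoblot for up to 96 h.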

[9] = target: Eukaryotic translation initiation factor 4E (Homo sapiens) (UniProt P06730); assay: Inhibition of eIF4E phosphorylation in human MDA-MB-231 cells at 5 uM and measured upto 96 hrs by Western blot analysis; type: cell-based; method in brief: as §3
[10] = system: A549; assay: Inhibition of colony formation in human A549 cells at 1 to 5 uM measured after 10 days by crystal violet staining based clonogenic assay; type: functional, cell-based; settings: dose 1-5 µM, time 10.0 day; method in brief: as §1
[11] = system: MDA-MB-231; assay: Induction of cell cycle arrest in human MDA-MB-231 cells assessed as decrease in cyclin B1 level at 5 uM incubated for 24 hrs by Western blot analysis; type: functional, cell-based
Method in brief: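 A549 and MDA-MB-231 cells treated 24 h with 5 μM; lysates resolved by SDS-PAGE and immunoblotted for cyclin B1, cyclin D3 and MMP-3.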

[12] = system: A549; assay: Induction of cell cycle arrest in human A549 cells assessed as accumulation of cells at G2/M phase at 5 uM incubated for 8 hrs by propidium iodide staining based flow cytometry (Rvb=6.5%); type: functional
[13] = system: A549; assay: Induction of cell cycle arrest in human A549 cells assessed as accumulation of cells at G2/M phase at 5 uM incubated for 16 hrs by propidium iodide staining based flow cytometry (Rvb=11.8%); type: functional
[14] = system: A549; assay: Induction of cell cycle arrest in human A549 cells assessed as accumulation of cells at G2/M phase at 5 uM incubated for 20 hrs by propidium iodide staining based flow cytometry (Rvb=15.5%); type: functional
[15] = system: A549; assay: Induction of cell cycle arrest in human A549 cells assessed as accumulation of cells at G0/G1 phase at 5 uM incubated for 8 hrs by propidium iodide staining based flow cytometry (Rvb=91.7%); type: functional
[16] = system: A549; assay: Antimigratory activity against human A549 cells assessed as inhibition of cell migration at 5 uM and measured upto 24 hrs by scratch wound healing assay; type: functional, cell-based
Method in brief: (§4)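 Scratch wound-healing: A549 or MDA-MB-231 monolayers wounded, then exposed to 5 μM compound or DMSO; wound imaged at 6 and 24 h; percentage change in wound area quantified by image analysis at each time point.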

[17] = system: MDA-MB-231; assay: Antimigratory activity against human MDA-MB-231 cells assessed as inhibition of cell migration at 5 uM and measured upto 24 hrs by scratch wound healing assay; type: functional, cell-based; method in brief: as §4
[18] = Cmax in mouse at 25 mg/kg, iv and measured upto 24 hrs; type: ADME, organism-based; design: dose 25 mg/kg, time < 24 hrs, route iv; settings: in vivo
[19] = Clearance in mouse at 25 mg/kg, iv and measured upto 24 hrs; type: ADME, organism-based; settings: in vivo
[20] = Tmax in mouse at 50 mg/kg, po and measured upto 24 hrs; type: ADME, organism-based; settings: in vivo
[21] = Clearance in mouse at 50 mg/kg, po and measured upto 24 hrs; type: ADME, organism-based; settings: in vivo
[22] = system: A549; assay: Antitumor activity against human A549 cells xenografted in BALB/C nude mouse assessed as T/C ratio at 150 mg/kg, po QD for 14 days; type: functional; settings: time 14 day
Method in brief: (§5)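 A549 xenografts in nude mice; compound given orally once daily at 75 or 150 mg/kg for 14 days, irinotecan reference at 3 mg/kg; tumor growth tracked as T/C ratio (relative tumor proliferation rate); body weight monitored.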

[23] = system: A549; assay: Antitumor activity against human A549 cells xenografted in BALB/C nude mouse assessed as reduction in tumor volume at 75 to 150 mg/kg, po QD for 14 days; type: functional, organism-based; settings: dose 75-150 mg/kg, time 14.0 day; method in brief: as §5
[24] = system: MAP kinase-interacting kinase MNK1/2 (Homo sapiens); assay: Inhibition of MNK in human A549 cells assessed as reduction in TNF-alpha level at 1 to 10 uM incubated for 48 hrs by ELISA; settings: dose 1-10 µM
[25] = system: MAP kinase-interacting kinase MNK1/2 (Homo sapiens); assay: Inhibition of MNK in human A549 cells assessed as inhibition of eIF4E phosphorylation at 3 uM incubated for 2 hrs by Western blot analysis
[26] = system: MAP kinase-interacting kinase MNK1/2 (Homo sapiens); assay: Inhibition of MNK in human SKM-1 cells assessed as inhibition of eIF4E phosphorylation at 10 uM incubated for 2 hrs by Western blot analysis
[27] = system: MAP kinase-interacting kinase MNK1/2 (Homo sapiens); assay: Inhibition of MNK in human LNCaP C4-2B cells assessed as inhibition of eIF4E phosphorylation at 5 uM incubated for 2 hrs by Western blot analysis
[28] = system: MV4-11; assay: Induction of cell cycle arrest in human MV4-11 cells assessed as decrease in cyclin D3 level at 3 uM incubated for 24 hrs by Western blot analysis

Sequence of Eukaryotic translation initiation factor 4E (Homo sapiens) (P06730 whole entry): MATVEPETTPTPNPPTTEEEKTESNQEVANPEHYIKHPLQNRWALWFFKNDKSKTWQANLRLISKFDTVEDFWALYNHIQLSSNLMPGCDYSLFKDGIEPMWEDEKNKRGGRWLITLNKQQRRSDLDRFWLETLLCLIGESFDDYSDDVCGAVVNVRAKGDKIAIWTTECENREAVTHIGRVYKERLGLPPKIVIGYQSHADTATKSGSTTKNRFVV
Sequence of mTORC1 (Homo sapiens) (Q8N122 whole entry, looked up, other chains not shown): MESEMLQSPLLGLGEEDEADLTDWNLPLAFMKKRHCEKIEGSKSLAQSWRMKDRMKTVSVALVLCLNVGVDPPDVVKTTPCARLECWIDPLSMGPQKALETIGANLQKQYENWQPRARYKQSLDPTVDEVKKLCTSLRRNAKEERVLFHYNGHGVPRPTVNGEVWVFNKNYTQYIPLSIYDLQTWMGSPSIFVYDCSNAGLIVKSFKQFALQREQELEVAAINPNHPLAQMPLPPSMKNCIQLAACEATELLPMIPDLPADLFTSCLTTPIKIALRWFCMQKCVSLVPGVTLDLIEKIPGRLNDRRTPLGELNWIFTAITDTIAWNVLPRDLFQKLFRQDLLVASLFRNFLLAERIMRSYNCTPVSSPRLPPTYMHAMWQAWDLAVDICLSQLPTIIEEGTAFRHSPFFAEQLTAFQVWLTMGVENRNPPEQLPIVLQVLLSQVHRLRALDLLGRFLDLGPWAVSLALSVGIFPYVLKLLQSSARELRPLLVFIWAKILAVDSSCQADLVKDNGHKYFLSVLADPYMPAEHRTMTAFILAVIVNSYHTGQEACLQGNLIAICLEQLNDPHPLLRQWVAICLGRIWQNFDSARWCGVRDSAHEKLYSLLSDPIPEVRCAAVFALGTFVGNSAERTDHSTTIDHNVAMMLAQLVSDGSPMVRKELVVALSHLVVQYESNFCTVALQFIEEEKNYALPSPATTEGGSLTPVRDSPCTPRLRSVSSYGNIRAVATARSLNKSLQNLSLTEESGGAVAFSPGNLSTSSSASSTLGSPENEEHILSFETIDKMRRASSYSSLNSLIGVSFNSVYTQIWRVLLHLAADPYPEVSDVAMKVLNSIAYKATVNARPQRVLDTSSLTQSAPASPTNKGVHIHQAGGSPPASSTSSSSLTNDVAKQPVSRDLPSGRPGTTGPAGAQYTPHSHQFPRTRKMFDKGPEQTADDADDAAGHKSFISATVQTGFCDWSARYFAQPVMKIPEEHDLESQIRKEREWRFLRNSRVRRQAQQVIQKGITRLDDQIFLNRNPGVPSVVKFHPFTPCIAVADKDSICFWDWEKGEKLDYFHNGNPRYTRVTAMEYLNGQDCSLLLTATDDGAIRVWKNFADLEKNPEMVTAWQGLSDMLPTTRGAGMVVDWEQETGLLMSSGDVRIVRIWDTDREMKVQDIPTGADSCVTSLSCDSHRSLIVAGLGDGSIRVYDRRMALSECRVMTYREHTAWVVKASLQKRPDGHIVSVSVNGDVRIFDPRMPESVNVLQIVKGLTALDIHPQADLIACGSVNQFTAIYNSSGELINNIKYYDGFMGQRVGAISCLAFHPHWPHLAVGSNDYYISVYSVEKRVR
Sequence of mTORC1 (Homo sapiens) (Q9BVC4 whole entry, looked up, other chains not shown): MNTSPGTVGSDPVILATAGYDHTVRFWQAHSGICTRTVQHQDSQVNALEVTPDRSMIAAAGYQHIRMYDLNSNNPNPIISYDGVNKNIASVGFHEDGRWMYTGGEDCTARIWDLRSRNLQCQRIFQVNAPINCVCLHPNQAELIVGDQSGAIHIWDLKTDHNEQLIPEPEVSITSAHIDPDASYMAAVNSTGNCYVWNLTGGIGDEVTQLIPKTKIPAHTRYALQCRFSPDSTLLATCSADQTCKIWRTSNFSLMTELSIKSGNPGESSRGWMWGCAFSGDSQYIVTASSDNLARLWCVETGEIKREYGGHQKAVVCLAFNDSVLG

In the case of `CN1CCN(C(=O)c2ccc(-c3nn4c(-c5ccc(C#N)cc5)cnc4s3)cc2)CC1`, the inhibition [1] is reported as “Dose-Dependent Effect”, the IC50 [2] is reported as 11.5 nM and the inhibition [3] is reported as “inactive”. For the same molecule, the inhibition [4] was 50%, the inhibition [5] was “Active” and the inhibition [6] was 100%. The Activity [7] was “Active”, the inhibition [8] was “Active” and the inhibition [9] was “Active”. For the same molecule, the inhibition [10] was “Dose-Dependent Effect”, the Activity [11] was “Active” and the Activity [12] was 9%. The Activity [13] was 5.2%, the Activity [14] was 3.3% and the Activity [15] was 88.2%. For the same molecule, the Activity [16] was “Active”, the Activity [17] was “Active” and the Cmax [18] was 32100 ng/mL. It also gave a clearance [19] of 5.13 mL/min/kg, a Tmax [20] of 1 h and a CL/F [21] of 8.45 mL/min/kg. For the same molecule, the T/C [22] was 0.5, the Activity [23] was “Dose-Dependent Effect” and the inhibition [24] was “Active”. The inhibition [25] was “Active”, the inhibition [26] was “Active” and the inhibition [27] was “Active”. The Activity [28] was “Active”.
